From the M2OR odorant receptor database

Assays:
Conditions in all cases: stereoisomer not certain
Or1m1 (Mus musculus) = target: T1, Or1m1 (Mus musculus) (UniProt Q8VFM9)
T1 sequence (whole entry): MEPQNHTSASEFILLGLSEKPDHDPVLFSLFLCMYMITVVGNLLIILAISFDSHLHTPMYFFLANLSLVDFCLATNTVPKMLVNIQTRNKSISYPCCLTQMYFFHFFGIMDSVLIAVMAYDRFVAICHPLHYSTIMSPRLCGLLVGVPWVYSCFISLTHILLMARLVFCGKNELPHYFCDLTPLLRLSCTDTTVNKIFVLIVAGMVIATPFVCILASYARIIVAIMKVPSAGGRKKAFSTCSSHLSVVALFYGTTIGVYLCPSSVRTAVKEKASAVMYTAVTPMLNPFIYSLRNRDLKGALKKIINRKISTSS
Method in brief: (§1)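 Values were gathered from published papers (main text and supplementary material), with extra details requested from the original authors when needed, and checked for typos and inconsistencies. Each receptor–molecule pair is called responsive (active) if the original authors judged the measured signal statistically different from baseline, and non-responsive (inactive) otherwise. Assay methods varied by source, often transient mammalian cell-line luciferase assays. Recorded details include cell line, G-protein, co-transfected protein and tags.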

Or5ar1 (Mus musculus) = target: T2, Or5ar1 (Mus musculus) (UniProt Q8VGS3)
T2 sequence (whole entry): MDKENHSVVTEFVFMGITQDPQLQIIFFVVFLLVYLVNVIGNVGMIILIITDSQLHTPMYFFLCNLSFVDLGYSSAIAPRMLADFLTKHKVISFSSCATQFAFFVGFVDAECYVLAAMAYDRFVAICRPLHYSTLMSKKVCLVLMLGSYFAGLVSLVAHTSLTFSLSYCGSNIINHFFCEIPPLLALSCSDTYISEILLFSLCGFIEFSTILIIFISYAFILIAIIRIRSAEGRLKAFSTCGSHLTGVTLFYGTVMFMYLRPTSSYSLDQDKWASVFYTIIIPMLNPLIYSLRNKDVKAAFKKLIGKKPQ
Method in brief: as §1

UniProt A2ATE5 = target: T3, UniProt A2ATE5
T3 sequence (whole entry): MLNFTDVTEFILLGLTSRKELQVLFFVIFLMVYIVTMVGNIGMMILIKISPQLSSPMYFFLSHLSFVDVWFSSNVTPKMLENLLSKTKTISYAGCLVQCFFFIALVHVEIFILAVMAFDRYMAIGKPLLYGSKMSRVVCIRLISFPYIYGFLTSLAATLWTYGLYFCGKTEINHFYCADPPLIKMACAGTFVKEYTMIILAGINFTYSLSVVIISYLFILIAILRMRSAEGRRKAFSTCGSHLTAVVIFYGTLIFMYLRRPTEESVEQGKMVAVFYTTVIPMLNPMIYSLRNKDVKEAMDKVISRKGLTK
Method in brief: as §1

UniProt A2AVB0 = target: T4, UniProt A2AVB0
T4 sequence (whole entry): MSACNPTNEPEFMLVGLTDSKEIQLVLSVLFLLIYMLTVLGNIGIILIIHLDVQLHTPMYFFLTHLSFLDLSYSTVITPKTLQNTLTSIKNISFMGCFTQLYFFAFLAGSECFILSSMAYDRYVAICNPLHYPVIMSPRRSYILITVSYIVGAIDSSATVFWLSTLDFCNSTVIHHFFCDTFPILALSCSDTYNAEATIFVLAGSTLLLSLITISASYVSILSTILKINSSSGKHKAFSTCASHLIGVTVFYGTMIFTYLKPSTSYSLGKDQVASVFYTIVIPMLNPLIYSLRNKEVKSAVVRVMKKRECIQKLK
Method in brief: as §1

OR9G9 = test system: OR9G9
Method in brief: as §1

Or2c1 (Mus musculus) = target: T5, Or2c1 (Mus musculus) (UniProt P23275)
T5 sequence (whole entry): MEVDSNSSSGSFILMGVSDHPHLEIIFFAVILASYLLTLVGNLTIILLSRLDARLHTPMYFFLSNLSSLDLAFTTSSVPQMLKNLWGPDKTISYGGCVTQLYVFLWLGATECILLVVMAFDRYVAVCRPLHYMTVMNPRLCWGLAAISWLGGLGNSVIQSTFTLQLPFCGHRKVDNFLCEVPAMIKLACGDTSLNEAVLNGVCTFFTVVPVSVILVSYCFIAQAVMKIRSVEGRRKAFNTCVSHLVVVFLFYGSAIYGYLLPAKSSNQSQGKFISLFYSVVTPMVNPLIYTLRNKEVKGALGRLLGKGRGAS
Method in brief: as §1

Or5p80 (Mus musculus) = target: T6, Or5p80 (Mus musculus) (UniProt Q8VG42)
T6 sequence (whole entry): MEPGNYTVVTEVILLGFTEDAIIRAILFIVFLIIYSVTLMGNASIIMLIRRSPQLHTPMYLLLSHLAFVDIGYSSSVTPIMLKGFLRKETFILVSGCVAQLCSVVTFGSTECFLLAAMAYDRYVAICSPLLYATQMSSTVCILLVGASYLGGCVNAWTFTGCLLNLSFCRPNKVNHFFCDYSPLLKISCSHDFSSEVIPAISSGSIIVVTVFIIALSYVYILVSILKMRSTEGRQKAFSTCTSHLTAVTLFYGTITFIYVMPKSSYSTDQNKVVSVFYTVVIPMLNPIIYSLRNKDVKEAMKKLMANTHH
Method in brief: as §1

Or7a40 (Mus musculus) = target: T7, Or7a40 (Mus musculus) (UniProt Q9JHB2)
T7 sequence (whole entry): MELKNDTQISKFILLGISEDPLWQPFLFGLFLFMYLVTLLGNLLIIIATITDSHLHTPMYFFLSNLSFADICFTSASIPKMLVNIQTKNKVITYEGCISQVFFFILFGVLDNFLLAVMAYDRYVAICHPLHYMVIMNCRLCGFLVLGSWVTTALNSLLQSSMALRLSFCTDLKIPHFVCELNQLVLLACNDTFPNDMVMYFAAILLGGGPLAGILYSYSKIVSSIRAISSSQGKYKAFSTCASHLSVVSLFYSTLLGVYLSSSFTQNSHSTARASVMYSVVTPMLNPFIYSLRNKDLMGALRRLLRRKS
Method in brief: as §1

UniProt A2AVB5 = target: T8, UniProt A2AVB5
T8 sequence (whole entry): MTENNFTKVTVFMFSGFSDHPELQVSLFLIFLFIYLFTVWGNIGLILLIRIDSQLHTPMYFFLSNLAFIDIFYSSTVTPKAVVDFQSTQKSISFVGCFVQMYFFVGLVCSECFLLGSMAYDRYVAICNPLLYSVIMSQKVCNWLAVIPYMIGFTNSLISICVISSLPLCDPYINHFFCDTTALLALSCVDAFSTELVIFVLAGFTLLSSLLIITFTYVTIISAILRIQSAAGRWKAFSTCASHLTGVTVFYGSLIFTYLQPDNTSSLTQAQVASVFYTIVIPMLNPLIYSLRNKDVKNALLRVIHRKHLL
Method in brief: as §1

OR9G9 (Homo sapiens) = OR9G9 (Homo sapiens) (UniProt P0C7N8)
Method in brief: as §1

OR9I1 (Homo sapiens) = OR9I1 (Homo sapiens) (UniProt Q8NGQ6)
Method in brief: as §1

OR9K2 (Homo sapiens) = OR9K2 (Homo sapiens) (UniProt Q8NGE7)
Method in brief: as §1

OR9Q1 (Homo sapiens) = OR9Q1 (Homo sapiens) (UniProt Q8NGQ5)
Method in brief: as §1

OR9Q2 (Homo sapiens) = OR9Q2 (Homo sapiens) (UniProt Q8NGE9)
Method in brief: as §1

Or5an6 (Mus musculus) = Or5an6 (Mus musculus) (UniProt Q8VFV4)
Method in brief: as §1

[1] = target: Olr226 (Rattus norvegicus) (UniProt P23270)
Method in brief: as §1

Or5p57 (Mus musculus) = Or5p57 (Mus musculus) (UniProt Q8VEZ0)
Method in brief: as §1

OR9K2 R207H = test system: OR9K2 R207H
Method in brief: as §1

OR9Q1 A83T = test system: OR9Q1 A83T
Method in brief: as §1

OR9Q2 C179R = test system: OR9Q2 C179R
Method in brief: as §1

Measured: odorant receptor agonist call

Chain of OR9G9 (as listed by the source): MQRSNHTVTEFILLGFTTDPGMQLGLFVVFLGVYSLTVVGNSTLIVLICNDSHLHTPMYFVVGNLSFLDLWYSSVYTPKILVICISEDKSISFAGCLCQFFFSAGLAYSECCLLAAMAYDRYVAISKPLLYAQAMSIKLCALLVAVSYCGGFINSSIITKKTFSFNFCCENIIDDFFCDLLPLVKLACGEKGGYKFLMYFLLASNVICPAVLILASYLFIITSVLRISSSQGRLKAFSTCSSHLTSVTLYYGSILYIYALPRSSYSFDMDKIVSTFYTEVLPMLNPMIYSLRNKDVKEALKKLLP
Chain of OR9Q2 (Homo sapiens) (Q8NGE9 whole entry): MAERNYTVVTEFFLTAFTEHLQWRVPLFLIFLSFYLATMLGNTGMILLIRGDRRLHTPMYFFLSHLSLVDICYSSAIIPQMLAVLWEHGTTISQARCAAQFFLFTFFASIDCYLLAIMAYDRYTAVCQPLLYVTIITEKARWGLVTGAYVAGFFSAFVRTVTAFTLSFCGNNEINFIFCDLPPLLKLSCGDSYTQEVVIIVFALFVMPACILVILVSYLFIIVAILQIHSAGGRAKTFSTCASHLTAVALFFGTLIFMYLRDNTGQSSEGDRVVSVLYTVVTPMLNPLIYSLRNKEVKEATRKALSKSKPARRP
Chain of OR9Q1 (Homo sapiens) (Q8NGQ5 whole entry): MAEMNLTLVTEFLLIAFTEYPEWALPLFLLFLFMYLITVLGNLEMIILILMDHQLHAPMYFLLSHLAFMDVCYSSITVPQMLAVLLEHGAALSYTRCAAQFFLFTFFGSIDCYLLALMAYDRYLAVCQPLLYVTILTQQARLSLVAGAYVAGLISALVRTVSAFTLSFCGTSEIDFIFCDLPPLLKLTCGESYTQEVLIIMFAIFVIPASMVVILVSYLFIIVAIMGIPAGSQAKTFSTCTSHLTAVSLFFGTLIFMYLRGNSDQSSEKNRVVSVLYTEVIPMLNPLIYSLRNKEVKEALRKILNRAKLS
Chain of OR9K2 (Homo sapiens) (Q8NGE7 whole entry): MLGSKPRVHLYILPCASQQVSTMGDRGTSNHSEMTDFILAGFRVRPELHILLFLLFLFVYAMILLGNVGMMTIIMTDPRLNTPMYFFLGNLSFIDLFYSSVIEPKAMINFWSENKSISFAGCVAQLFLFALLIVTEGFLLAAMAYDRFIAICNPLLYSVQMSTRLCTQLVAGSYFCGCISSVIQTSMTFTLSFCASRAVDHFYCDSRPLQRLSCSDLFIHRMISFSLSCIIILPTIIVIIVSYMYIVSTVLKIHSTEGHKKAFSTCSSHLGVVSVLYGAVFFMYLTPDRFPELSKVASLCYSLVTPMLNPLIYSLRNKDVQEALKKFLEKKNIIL
Chain of Or5an6 (Mus musculus) (Q8VFV4 whole entry): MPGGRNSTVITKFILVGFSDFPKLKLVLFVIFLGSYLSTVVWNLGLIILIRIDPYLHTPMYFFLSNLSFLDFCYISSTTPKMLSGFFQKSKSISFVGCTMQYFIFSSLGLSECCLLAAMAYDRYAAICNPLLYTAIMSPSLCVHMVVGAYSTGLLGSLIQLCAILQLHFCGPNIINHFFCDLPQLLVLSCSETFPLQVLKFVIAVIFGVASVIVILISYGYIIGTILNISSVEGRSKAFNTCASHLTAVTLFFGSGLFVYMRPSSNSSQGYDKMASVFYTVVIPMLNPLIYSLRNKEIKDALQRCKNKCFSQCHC
Chain of OR9I1 (Homo sapiens) (Q8NGQ6 whole entry): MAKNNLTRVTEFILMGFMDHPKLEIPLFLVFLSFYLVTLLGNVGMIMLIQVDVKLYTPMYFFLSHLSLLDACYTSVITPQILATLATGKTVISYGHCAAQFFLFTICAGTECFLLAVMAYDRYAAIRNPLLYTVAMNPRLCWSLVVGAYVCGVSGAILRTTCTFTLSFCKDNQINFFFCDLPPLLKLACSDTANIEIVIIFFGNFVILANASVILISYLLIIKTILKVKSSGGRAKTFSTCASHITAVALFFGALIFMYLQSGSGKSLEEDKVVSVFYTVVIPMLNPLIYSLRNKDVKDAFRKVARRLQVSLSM
Chain of Olr226 (Rattus norvegicus) (P23270 whole entry): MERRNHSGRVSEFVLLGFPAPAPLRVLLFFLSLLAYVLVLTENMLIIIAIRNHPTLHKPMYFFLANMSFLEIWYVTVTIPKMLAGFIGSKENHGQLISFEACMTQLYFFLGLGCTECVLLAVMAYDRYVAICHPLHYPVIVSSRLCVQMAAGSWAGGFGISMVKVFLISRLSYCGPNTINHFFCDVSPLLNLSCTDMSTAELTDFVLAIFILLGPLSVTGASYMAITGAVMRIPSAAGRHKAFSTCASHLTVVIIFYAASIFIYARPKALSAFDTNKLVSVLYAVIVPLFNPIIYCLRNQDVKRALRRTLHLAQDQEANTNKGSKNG
Chain of OR9G9 (Homo sapiens) (P0C7N8 whole entry): as the sequence (as listed by the source) above, with G193C counted along it
Chain of OR9Q2 C179R (as listed by the source, stated change not applied): as the sequence (Q8NGE9 whole entry) above, with C179R counted along it
Chain of Or5p57 (Mus musculus) (Q8VEZ0 whole entry): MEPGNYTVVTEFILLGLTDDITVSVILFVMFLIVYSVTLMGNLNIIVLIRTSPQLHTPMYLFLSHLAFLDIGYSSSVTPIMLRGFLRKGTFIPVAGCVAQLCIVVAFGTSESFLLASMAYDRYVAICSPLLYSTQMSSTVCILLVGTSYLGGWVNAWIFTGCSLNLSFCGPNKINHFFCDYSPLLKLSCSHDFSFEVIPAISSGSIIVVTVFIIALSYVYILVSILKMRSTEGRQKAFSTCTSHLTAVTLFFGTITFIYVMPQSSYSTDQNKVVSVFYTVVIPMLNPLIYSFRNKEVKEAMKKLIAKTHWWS
Chain of OR9Q1 A83T (as listed by the source, stated change not applied): as the sequence (Q8NGQ5 whole entry) above, with A83T counted along it
Chain of OR9K2 R207H (as listed by the source, stated change not applied): as the sequence (Q8NGE7 whole entry) above, with R207H counted along it

C=C(C)C1CC=C(C=O)CC1 (configuration not stated)
inactive: Or1m1 (Mus musculus) | Or5ar1 (Mus musculus) | UniProt A2ATE5 | UniProt A2AVB0

O=CC=Cc1ccccc1
active: OR9G9
inactive: Or1m1 (Mus musculus) | Or5ar1 (Mus musculus) | UniProt A2ATE5 | UniProt A2AVB0

C=CCc1ccccc1
active: Or2c1 (Mus musculus)
inactive: Or5ar1 (Mus musculus) | Or5p80 (Mus musculus) | Or7a40 (Mus musculus) | UniProt A2AVB5

CSSC
inactive: Or1m1 (Mus musculus) | Or5ar1 (Mus musculus) | UniProt A2ATE5 | UniProt A2AVB0

OCc1ccc2c(c1)OCO2
inactive: Or1m1 (Mus musculus) | Or5ar1 (Mus musculus) | UniProt A2ATE5 | UniProt A2AVB0

CCCCC(Br)C(=O)O (configuration not stated)
inactive: Or1m1 (Mus musculus) | Or5ar1 (Mus musculus) | UniProt A2ATE5 | UniProt A2AVB0

Cc1c([N+](=O)[O-])c(C)c([N+](=O)[O-])c(C(C)(C)C)c1[N+](=O)[O-]
active: Or5an6 (Mus musculus)
inactive: OR9G9 (Homo sapiens) | OR9I1 (Homo sapiens) | OR9K2 (Homo sapiens) | OR9Q1 (Homo sapiens) | OR9Q2 (Homo sapiens)

Oc1ccccc1Br
inactive: Or1m1 (Mus musculus) | Or5ar1 (Mus musculus) | UniProt A2ATE5 | UniProt A2AVB0

CCC1CCC(=O)O1 (configuration not stated)
inactive: Or2c1 (Mus musculus) | Or5ar1 (Mus musculus) | Or5p80 (Mus musculus) | Or7a40 (Mus musculus) | UniProt A2AVB5

CC(C=O)Cc1ccc2c(c1)OCO2 (configuration not stated)
inactive: [1] | Or1m1 (Mus musculus) | Or5ar1 (Mus musculus) | UniProt A2ATE5 | UniProt A2AVB0

COc1ccc(C=O)cc1
inactive: Or1m1 (Mus musculus) | Or5ar1 (Mus musculus) | UniProt A2ATE5 | UniProt A2AVB0

O=c1cc(O)c2ccccc2o1
inactive: Or1m1 (Mus musculus) | Or2c1 (Mus musculus) | Or5ar1 (Mus musculus) | Or5p80 (Mus musculus) | Or7a40 (Mus musculus) | UniProt A2ATE5 | UniProt A2AVB0 | UniProt A2AVB5

O=Cc1ccc2c(c1)OCO2
inactive: Or1m1 (Mus musculus) | Or5ar1 (Mus musculus) | UniProt A2ATE5 | UniProt A2AVB0

O=C(O)CCCCCCCBr
inactive: Or5p57 (Mus musculus)

Cc1ccc(OC(=O)Cc2ccccc2)cc1
inactive: Or1m1 (Mus musculus) | Or5ar1 (Mus musculus) | UniProt A2ATE5 | UniProt A2AVB0

C=CCOC(=O)Cc1ccccc1
active: Or2c1 (Mus musculus)
not listed: OR9G9 (Homo sapiens) | Or5an6 (Mus musculus) | [1] | Or5p57 (Mus musculus)
inactive: all other assays above

CCCCCCC(Br)C(=O)O (configuration not stated)
inactive: Or1m1 (Mus musculus) | Or5ar1 (Mus musculus) | UniProt A2ATE5 | UniProt A2AVB0

CC(=O)c1cc(C(C)(C)C)cc2c1CCC2(C)C
active: Or5an6 (Mus musculus)

O=Cc1ccccc1
inactive: Or1m1 (Mus musculus) | Or5ar1 (Mus musculus) | UniProt A2ATE5 | UniProt A2AVB0
